Reference: ChEMBL document CHEMBL1137724, “2-Azetidinone derivatives: design, synthesis and evaluation of cholesterol absorption inhibitors” (2009)

Legend:
Hamster [1] = test: Hypocholesterolemic effect in high cholesterol-fed hamster assessed as increase in HDL-cholesterol at 50 mg/kg, po for 7 days; assay type: functional, Cricetinae
Method in brief: (§1)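 Blood was collected at sacrifice on the last dosing day for lipid analysis. Plasma total cholesterol and HDL-C were measured by a commercial kit using a modified cholesterol oxidase method.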

Hamster [2] = test: Hypocholesterolemic effect in high cholesterol-fed hamster assessed as reduction in plasma total cholesterol at 50 mg/kg, po for 7 days; assay type: functional, Cricetinae; design: scale not given: the % may be the effect or the level left; method in brief: as §1

COc1ccc(N2C(=O)[C@H](CCC(O)(c3ccc(F)cc3)c3ccc(F)cc3)[C@H]2c2cc3c(cc2Br)OCO3)cc1
Activity (Hamster [1]): 31.8% | Activity (Hamster [2]): 19.8%

COc1ccc([C@@H]2[C@@H](CCC(=O)Nc3ccc(C)cc3)C(=O)N2c2ccc(OC)cc2)cc1
Activity (Hamster [1]; 50 mg/kg): 21.7% | Activity (Hamster [2]; 50 mg/kg): 28.1%

COc1ccc([C@@H]2[C@@H](CCC(O)(c3ccccc3)c3ccccc3)C(=O)N2c2ccccc2C)cc1
Activity (Hamster [1]): 14.5% | Activity (Hamster [2]): 34.8%

Cc1ccccc1N1C(=O)[C@H](CCC(O)(c2ccc(F)cc2)c2ccc(F)cc2)[C@H]1c1ccc2c(c1)OCO2
Activity (Hamster [1]): 24.8% | Activity (Hamster [2]): 10.4%

COc1ccc([C@@H]2[C@@H](CCC(=O)Nc3ccc(C)cc3)C(=O)N2c2ccccc2)cc1
Activity (Hamster [1]; 50 mg/kg): 22.1%

COc1ccc([C@@H]2[C@@H](CCC(=O)Nc3ccc(Cl)cc3)C(=O)N2c2ccc(C)cc2)cc1
Activity (Hamster [1]): 13.7% | Activity (Hamster [2]): 31.6%

COc1ccc([C@@H]2[C@@H](CCC(=O)Nc3ccc(C)cc3)C(=O)N2c2ccc(OC)cc2)cc1 (relative stereo)
Activity (Hamster [1]; 50 mg/kg): 12.4% | Activity (Hamster [2]; 50 mg/kg): 20.9%

COc1ccc([C@H]2[C@H](CCC(=O)Nc3ccc(Cl)cc3)C(=O)N2c2ccc(C)cc2)cc1 (relative stereo)
Activity (Hamster [1]): 17.8% | Activity (Hamster [2]): 26.3%

COc1ccc([C@@H]2[C@@H](CCC(O)(c3ccccc3)c3ccccc3)C(=O)N2c2ccc(F)cc2)cc1 (relative stereo)
Activity (Hamster [1]): 35% | Activity (Hamster [2]): 16.3%

COc1ccc([C@@H]2[C@@H](CCC(=O)Nc3ccc(Cl)cc3)C(=O)N2c2ccc(OC)cc2)cc1 (relative stereo)
Activity (Hamster [1]): 20.1% | Activity (Hamster [2]): 16.3%

COc1ccc([C@@H]2[C@@H](CCC(O)(c3ccc(F)cc3)c3ccc(F)cc3)C(=O)N2c2ccc(Br)cc2)cc1 (relative stereo)
Activity (Hamster [1]): 32.9% | Activity (Hamster [2]): 11.2%

COc1ccc([C@@H]2[C@@H](CCC(=O)Nc3ccc(C)cc3)C(=O)N2c2ccccc2)cc1 (relative stereo)
Activity (Hamster [1]; 50 mg/kg): 13.9%

COc1ccc([C@@H]2[C@@H](CCC(=O)Nc3ccc(C)cc3)C(=O)N2c2ccc(C)cc2)cc1 (relative stereo)
Activity (Hamster [1]): 23.9% | Activity (Hamster [2]): 18.7%

O=C1[C@H](CCC(O)(c2ccccc2)c2ccccc2)[C@@H](c2ccc3c(c2)OCO3)N1c1ccc(Cl)cc1 (relative stereo)
Activity (Hamster [1]): 11.4% | Activity (Hamster [2]): 28.7%

O=C1[C@H](CC[C@H](O)c2ccc(F)cc2)[C@@H](c2ccc(O)cc2)N1c1ccc(F)cc1 [EZETIMIBE]
Activity (Hamster [1]): 37.3% | Activity (Hamster [2]): 48.7%
